Laboratory results reported in ChEMBL document CHEMBL1138614, “Synthesis and antibacterial activities of novel oxazolidinones having spiro[2,4]heptane moieties” (2009).
In brackets after ≈: the same amount, converted by molar mass.

Experiments:
Type in all cases: functional
[1] = tested on: Enterococcus; test: Antibacterial activity against vancomycin-resistant Enterococcus 3 after 18 to 20 hrs by agar dilution method
Procedure, shortened: (§1)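 Agar dilution MIC on test agar. Bacteria grown overnight in tryptosoy broth, diluted in the same broth to about 10⁶ cells/mL, then applied with an inoculating device onto agar holding serial twofold dilutions of compound. Plates incubated at 37 °C for 18–20 h. MIC taken as the lowest concentration visibly inhibiting growth, in µg/ml.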

[2] = tested on: Enterococcus; test: Antibacterial activity against vancomycin-resistant Enterococcus 5 after 18 to 20 hrs by agar dilution method; procedure, shortened: as §1
[3] = tested on: Streptococcus agalactiae; test: Antibacterial activity against Streptococcus agalactiae ATCC 2901 after 18 to 20 hrs by agar dilution method
Procedure, shortened: (§2)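 Agar dilution: bacteria grown overnight in tryptosoy broth and diluted in the same broth to about 10⁶ cells/mL. A multipoint inoculating device spotted them onto test agar carrying serial twofold dilutions of compound. Plates were held at 37 °C for 18–20 h. MIC (µg/ml) was read as the lowest concentration giving visible inhibition of growth.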

[4] = tested on: Staphylococcus aureus; test: Antibacterial activity against methicillin-resistant Staphylococcus aureus after 18 to 20 hrs by agar dilution method; procedure, shortened: as §1
[5] = tested on: Streptococcus pneumoniae; test: Antibacterial activity against Streptococcus pneumoniae C402 after 18 to 20 hrs by agar dilution method; procedure, shortened: as §2
[6] = tested on: Enterococcus faecium; test: Antibacterial activity against vancomycin-resistant Enterococcus faecium after 18 to 20 hrs by agar dilution method; procedure, shortened: as §1
[7] = tested on: Enterococcus; test: Antibacterial activity against vancomycin-resistant Enterococcus 2 after 18 to 20 hrs by agar dilution method; procedure, shortened: as §1
[8] = tested on: Enterococcus; test: Antibacterial activity against vancomycin-resistant Enterococcus 6 after 18 to 20 hrs by agar dilution method; procedure, shortened: as §1
[9] = tested on: Enterococcus faecium; test: Antibacterial activity against Enterococcus faecium C803 after 18 to 20 hrs by agar dilution method; procedure, shortened: as §1
[10] = tested on: Haemophilus influenzae; test: Antibacterial activity against Haemophilus influenzae after 18 to 20 hrs by agar dilution method; procedure, shortened: as §2
[11] = tested on: Enterococcus faecalis; test: Antibacterial activity against vancomycin-resistant Enterococcus faecalis after 18 to 20 hrs by agar dilution method; procedure, shortened: as §1
[12] = tested on: Staphylococcus; test: Antibacterial activity against Coagulase negative Staphylococcus after 18 to 20 hrs by agar dilution method; procedure, shortened: as §2
[13] = tested on: Enterococcus; test: Antibacterial activity against vancomycin-resistant Enterococcus 1 after 18 to 20 hrs by agar dilution method; procedure, shortened: as §1
[14] = tested on: Streptococcus pyogenes; test: Antibacterial activity against Streptococcus pyogenes ATCC 8736 after 18 to 20 hrs by agar dilution method; procedure, shortened: as §2
[15] = tested on: Enterococcus; test: Antibacterial activity against vancomycin-resistant Enterococcus 4 after 18 to 20 hrs by agar dilution method; procedure, shortened: as §1
[16] = tested on: Enterococcus faecalis; test: Antibacterial activity against Enterococcus faecalis C474 after 18 to 20 hrs by agar dilution method; procedure, shortened: as §2
[17] = tested on: Staphylococcus aureus; test: Antibacterial activity against Staphylococcus aureus C463 after 18 to 20 hrs by agar dilution method; procedure, shortened: as §1

With CC(=O)NC[C@H]1CN(c2ccc(N3CC(N)C4(CC4)C3)c(F)c2)C(=O)O1 (stereo not given in full) the MIC [1] was 6.25 µg/mL (≈ 17.2 µM), the MIC [2] was 6.25 µg/mL (≈ 17.2 µM) and the MIC [3] was 6.25 µg/mL (≈ 17.2 µM). The MIC [4] was 6.25 µg/mL (≈ 17.2 µM), the MIC [5] was 6.25 µg/mL (≈ 17.2 µM) and the MIC [6] was 6.25 µg/mL (≈ 17.2 µM). For the same compound, the MIC [7] was 6.25 µg/mL (≈ 17.2 µM), the MIC [8] was 12.5 µg/mL (≈ 34.5 µM) and the MIC [9] was 6.25 µg/mL (≈ 17.2 µM). The MIC [10] was 6.25 µg/mL (≈ 17.2 µM), the MIC [11] was 12.5 µg/mL (≈ 34.5 µM) and the MIC [12] was 6.25 µg/mL (≈ 17.2 µM). It also gave an MIC [13] of 12.5 µg/mL (≈ 34.5 µM), an MIC [14] of 6.25 µg/mL (≈ 17.2 µM) and an MIC [15] of 6.25 µg/mL (≈ 17.2 µM). It also gave an MIC [16] of 6.25 µg/mL (≈ 17.2 µM) and an MIC [17] of 6.25 µg/mL (≈ 17.2 µM).

CC(=O)NC[C@H]1CN(c2ccc(N3CC(O)C4(CC4)C3)c(F)c2)C(=O)O1 (stereo not given in full) was tested, and the MIC [1] was 6.25 µg/mL (≈ 17.2 µM), the MIC [2] was 6.25 µg/mL (≈ 17.2 µM) and the MIC [3] was 6.25 µg/mL (≈ 17.2 µM). It also gave an MIC [4] of 6.25 µg/mL (≈ 17.2 µM), an MIC [5] of 3.12 µg/mL (≈ 8.59 µM) and an MIC [6] of 6.25 µg/mL (≈ 17.2 µM). It also gave an MIC [7] of 6.25 µg/mL (≈ 17.2 µM), an MIC [8] of 3.12 µg/mL (≈ 8.59 µM) and an MIC [9] of 6.25 µg/mL (≈ 17.2 µM). The MIC [10] was 6.25 µg/mL (≈ 17.2 µM), the MIC [11] was 6.25 µg/mL (≈ 17.2 µM) and the MIC [12] was 12.5 µg/mL (≈ 34.4 µM). For the same compound, the MIC [13] was 3.12 µg/mL (≈ 8.59 µM), the MIC [14] was 6.25 µg/mL (≈ 17.2 µM) and the MIC [15] was 6.25 µg/mL (≈ 17.2 µM). For the same compound, the MIC [16] was 12.5 µg/mL (≈ 34.4 µM) and the MIC [17] was 12.5 µg/mL (≈ 34.4 µM).

For CC(=O)NC[C@H]1CN(c2ccc(N3C/C(=N\O)C4(CC4)C3)c(F)c2)C(=O)O1, the MIC [1] was 6.25 µg/mL (≈ 16.6 µM), the MIC [2] was 6.25 µg/mL (≈ 16.6 µM) and the MIC [3] was 6.25 µg/mL (≈ 16.6 µM). For the same compound, the MIC [4] was 12.5 µg/mL (≈ 33.2 µM), the MIC [5] was 12.5 µg/mL (≈ 33.2 µM) and the MIC [6] was 12.5 µg/mL (≈ 33.2 µM). For the same compound, the MIC [7] was 6.25 µg/mL (≈ 16.6 µM), the MIC [8] was 12.5 µg/mL (≈ 33.2 µM) and the MIC [9] was 12.5 µg/mL (≈ 33.2 µM). The MIC [10] was 12.5 µg/mL (≈ 33.2 µM), the MIC [11] was 12.5 µg/mL (≈ 33.2 µM) and the MIC [12] was 25 µg/mL (≈ 66.4 µM). The MIC [13] was 12.5 µg/mL (≈ 33.2 µM), the MIC [14] was 6.25 µg/mL (≈ 16.6 µM) and the MIC [15] was 6.25 µg/mL (≈ 16.6 µM). The MIC [16] was 25 µg/mL (≈ 66.4 µM) and the MIC [17] was 12.5 µg/mL (≈ 33.2 µM).

CCCO/N=C1\CN(c2ccc(N3C[C@H](CNC(C)=O)OC3=O)cc2F)CC12CC2 gave an MIC [1] of 12.5 µg/mL (≈ 29.9 µM), an MIC [2] of 12.5 µg/mL (≈ 29.9 µM) and an MIC [3] of 12.5 µg/mL (≈ 29.9 µM). For the same compound, the MIC [4] was 12.5 µg/mL (≈ 29.9 µM), the MIC [5] was 12.5 µg/mL (≈ 29.9 µM) and the MIC [6] was 12.5 µg/mL (≈ 29.9 µM). It also gave an MIC [7] of 12.5 µg/mL (≈ 29.9 µM), an MIC [8] of 12.5 µg/mL (≈ 29.9 µM) and an MIC [9] of 12.5 µg/mL (≈ 29.9 µM). It also gave an MIC [10] of 25 µg/mL (≈ 59.7 µM), an MIC [11] of 25 µg/mL (≈ 59.7 µM) and an MIC [12] of 12.5 µg/mL (≈ 29.9 µM). For the same compound, the MIC [13] was 12.5 µg/mL (≈ 29.9 µM), the MIC [14] was 12.5 µg/mL (≈ 29.9 µM) and the MIC [15] was 12.5 µg/mL (≈ 29.9 µM). It also gave an MIC [16] of 25 µg/mL (≈ 59.7 µM) and an MIC [17] of 25 µg/mL (≈ 59.7 µM).

CC(=O)NC[C@H]1CN(c2ccc(N3CC(F)C4(CC4)C3)c(F)c2)C(=O)O1 (stereo not given in full) showed an MIC [1] of 3.12 µg/mL (≈ 8.54 µM), an MIC [2] of 0.78 µg/mL (≈ 2.13 µM) and an MIC [3] of 0.78 µg/mL (≈ 2.13 µM). The MIC [4] was 0.78 µg/mL (≈ 2.13 µM), the MIC [5] was 1.56 µg/mL (≈ 4.27 µM) and the MIC [6] was 1.56 µg/mL (≈ 4.27 µM). It also gave an MIC [7] of 1.56 µg/mL (≈ 4.27 µM), an MIC [8] of 1.56 µg/mL (≈ 4.27 µM) and an MIC [9] of 0.78 µg/mL (≈ 2.13 µM). It also gave an MIC [10] of 0.39 µg/mL (≈ 1.07 µM), an MIC [11] of 1.56 µg/mL (≈ 4.27 µM) and an MIC [12] of 3.12 µg/mL (≈ 8.54 µM). The MIC [13] was 1.56 µg/mL (≈ 4.27 µM), the MIC [14] was 1.56 µg/mL (≈ 4.27 µM) and the MIC [15] was 0.78 µg/mL (≈ 2.13 µM). The MIC [16] was 1.56 µg/mL (≈ 4.27 µM) and the MIC [17] was 3.12 µg/mL (≈ 8.54 µM).
